Assay [1] concerns the target Platelet-derived growth factor receptor beta (Homo sapiens) (UniProt P09619). The experiment in a line: Inhibition of human recombinant PDGFRb at 40 nM in presence of ATP by radiometric assay relative to control.
In assay [2] the target is Serine/threonine-protein kinase WNK3 (Homo sapiens) (UniProt Q9BYP7). The assay can be described thus: Inhibition of human recombinant Wnk3 at 500 nM related to control ULK1.
In assay [3] the target is Serine/threonine-protein kinase pim-3 (Homo sapiens) (UniProt Q86V86). The experiment in a line: Inhibition of human recombinant PIM3 at 500 nM in presence of ATP by radiometric assay relative to control.
Assay [4] has as its target Tyrosine-protein kinase Fes/Fps (Homo sapiens) (UniProt P07332). The assay can be described thus: Inhibition of human recombinant FES at 500 nM in presence of ATP by radiometric assay relative to control.
The target of assay [5] is Mitogen-activated protein kinase kinase kinase kinase 1 (Homo sapiens) (UniProt Q92918). The assay can be described thus: Inhibition of human recombinant HPK1 at 500 nM related to control ULK1.
Chain of Mitogen-activated protein kinase kinase kinase kinase 1 (Homo sapiens) (Q92918 whole entry, looked up): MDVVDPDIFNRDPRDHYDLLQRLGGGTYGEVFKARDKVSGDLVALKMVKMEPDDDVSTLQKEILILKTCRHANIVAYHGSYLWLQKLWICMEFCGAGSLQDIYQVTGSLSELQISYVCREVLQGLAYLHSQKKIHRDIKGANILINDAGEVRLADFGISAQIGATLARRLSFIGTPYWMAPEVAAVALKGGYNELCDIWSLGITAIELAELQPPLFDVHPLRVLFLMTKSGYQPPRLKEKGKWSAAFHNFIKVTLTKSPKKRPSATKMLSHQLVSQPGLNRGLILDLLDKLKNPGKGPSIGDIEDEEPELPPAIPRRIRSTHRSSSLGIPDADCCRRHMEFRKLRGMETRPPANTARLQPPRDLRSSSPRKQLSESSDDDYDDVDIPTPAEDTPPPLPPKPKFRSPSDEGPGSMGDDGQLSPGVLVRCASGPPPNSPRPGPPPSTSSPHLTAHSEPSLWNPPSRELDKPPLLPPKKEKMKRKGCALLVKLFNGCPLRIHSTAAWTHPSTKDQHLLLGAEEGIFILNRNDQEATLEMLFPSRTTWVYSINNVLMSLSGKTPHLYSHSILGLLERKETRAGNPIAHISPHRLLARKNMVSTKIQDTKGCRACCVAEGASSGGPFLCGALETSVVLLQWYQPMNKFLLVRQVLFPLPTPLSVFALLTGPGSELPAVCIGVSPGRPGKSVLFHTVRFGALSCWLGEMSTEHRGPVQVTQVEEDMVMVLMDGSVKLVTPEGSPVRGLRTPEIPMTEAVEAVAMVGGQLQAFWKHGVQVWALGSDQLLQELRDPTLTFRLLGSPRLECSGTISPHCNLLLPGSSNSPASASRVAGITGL
Assay [6] concerns the target Cyclin-dependent kinase 13 (Homo sapiens) (UniProt Q14004). The experiment in a line: Inhibition of human recombinant CHED at 15 nM related to control ULK1.
In assay [7] the target is T1, Tyrosine-protein kinase JAK3 (Homo sapiens) (UniProt P52333).
T1 sequence (whole entry): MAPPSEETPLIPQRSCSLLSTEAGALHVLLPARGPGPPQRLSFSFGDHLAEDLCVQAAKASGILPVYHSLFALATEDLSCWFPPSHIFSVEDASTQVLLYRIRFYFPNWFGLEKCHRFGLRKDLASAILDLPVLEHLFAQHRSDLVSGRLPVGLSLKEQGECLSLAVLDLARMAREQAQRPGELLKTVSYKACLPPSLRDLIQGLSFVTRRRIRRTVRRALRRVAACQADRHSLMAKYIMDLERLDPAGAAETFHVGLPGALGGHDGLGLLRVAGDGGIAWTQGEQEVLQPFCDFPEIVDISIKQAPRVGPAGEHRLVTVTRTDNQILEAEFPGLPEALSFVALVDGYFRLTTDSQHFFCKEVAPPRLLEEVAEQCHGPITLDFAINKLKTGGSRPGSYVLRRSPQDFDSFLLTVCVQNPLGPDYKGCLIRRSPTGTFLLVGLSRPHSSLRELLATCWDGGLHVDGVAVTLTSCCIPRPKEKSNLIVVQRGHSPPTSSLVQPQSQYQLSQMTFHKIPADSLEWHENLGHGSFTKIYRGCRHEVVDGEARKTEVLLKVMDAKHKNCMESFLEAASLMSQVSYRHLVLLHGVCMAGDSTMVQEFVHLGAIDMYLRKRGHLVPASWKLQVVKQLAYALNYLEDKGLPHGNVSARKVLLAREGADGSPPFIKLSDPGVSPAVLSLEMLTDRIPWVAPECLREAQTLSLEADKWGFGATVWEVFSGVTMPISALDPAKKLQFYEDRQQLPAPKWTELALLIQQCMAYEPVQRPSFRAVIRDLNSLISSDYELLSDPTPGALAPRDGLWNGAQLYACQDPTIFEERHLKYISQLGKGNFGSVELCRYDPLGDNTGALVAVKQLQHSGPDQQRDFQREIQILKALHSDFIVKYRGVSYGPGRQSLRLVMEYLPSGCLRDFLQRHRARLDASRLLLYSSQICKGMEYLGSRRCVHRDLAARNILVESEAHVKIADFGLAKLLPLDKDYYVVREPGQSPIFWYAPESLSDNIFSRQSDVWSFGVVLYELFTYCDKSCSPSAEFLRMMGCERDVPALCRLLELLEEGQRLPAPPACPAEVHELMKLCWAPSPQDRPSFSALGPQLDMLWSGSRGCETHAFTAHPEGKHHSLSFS
The experiment in a line: Inhibition of human recombinant JAK3 at 15 nM related to control ULK1.

The target of assay [8] is T2, Serine/threonine-protein kinase BRSK2 (Homo sapiens) (UniProt Q8IWQ3).
T2 sequence (whole entry): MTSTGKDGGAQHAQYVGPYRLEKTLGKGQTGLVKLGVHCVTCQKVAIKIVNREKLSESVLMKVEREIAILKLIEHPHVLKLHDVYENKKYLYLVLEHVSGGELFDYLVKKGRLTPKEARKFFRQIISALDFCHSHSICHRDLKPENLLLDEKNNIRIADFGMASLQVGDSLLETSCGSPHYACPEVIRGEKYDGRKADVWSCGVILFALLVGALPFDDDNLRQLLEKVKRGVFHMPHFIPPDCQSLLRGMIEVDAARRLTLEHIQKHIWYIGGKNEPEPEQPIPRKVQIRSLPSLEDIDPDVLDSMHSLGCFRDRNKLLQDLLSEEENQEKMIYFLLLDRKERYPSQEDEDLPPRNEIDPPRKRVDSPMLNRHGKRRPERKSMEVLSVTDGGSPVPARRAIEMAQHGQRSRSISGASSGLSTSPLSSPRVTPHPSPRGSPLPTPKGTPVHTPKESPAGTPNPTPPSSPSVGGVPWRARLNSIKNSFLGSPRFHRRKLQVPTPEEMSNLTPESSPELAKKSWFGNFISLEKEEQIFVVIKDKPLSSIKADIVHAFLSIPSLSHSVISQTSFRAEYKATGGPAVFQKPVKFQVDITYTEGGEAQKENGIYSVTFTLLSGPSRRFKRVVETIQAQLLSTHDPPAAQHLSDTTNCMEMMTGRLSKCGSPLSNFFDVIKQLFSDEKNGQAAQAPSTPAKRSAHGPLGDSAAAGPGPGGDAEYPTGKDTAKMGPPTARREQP
The assay can be described thus: Inhibition of human recombinant BRSK2 at 15 nM related to control ULK1. An outline of the steps: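 Recombinant human kinase panel (327 kinases) run as radiometric activity assays, each kinase in duplicate at one compound concentration. Activity remaining expressed relative to vehicle control; percent inhibition taken as 100% minus % activity remaining.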

Structures are written as SMILES.

Chain of Cyclin-dependent kinase 13 (Homo sapiens) (Q14004 whole entry, looked up): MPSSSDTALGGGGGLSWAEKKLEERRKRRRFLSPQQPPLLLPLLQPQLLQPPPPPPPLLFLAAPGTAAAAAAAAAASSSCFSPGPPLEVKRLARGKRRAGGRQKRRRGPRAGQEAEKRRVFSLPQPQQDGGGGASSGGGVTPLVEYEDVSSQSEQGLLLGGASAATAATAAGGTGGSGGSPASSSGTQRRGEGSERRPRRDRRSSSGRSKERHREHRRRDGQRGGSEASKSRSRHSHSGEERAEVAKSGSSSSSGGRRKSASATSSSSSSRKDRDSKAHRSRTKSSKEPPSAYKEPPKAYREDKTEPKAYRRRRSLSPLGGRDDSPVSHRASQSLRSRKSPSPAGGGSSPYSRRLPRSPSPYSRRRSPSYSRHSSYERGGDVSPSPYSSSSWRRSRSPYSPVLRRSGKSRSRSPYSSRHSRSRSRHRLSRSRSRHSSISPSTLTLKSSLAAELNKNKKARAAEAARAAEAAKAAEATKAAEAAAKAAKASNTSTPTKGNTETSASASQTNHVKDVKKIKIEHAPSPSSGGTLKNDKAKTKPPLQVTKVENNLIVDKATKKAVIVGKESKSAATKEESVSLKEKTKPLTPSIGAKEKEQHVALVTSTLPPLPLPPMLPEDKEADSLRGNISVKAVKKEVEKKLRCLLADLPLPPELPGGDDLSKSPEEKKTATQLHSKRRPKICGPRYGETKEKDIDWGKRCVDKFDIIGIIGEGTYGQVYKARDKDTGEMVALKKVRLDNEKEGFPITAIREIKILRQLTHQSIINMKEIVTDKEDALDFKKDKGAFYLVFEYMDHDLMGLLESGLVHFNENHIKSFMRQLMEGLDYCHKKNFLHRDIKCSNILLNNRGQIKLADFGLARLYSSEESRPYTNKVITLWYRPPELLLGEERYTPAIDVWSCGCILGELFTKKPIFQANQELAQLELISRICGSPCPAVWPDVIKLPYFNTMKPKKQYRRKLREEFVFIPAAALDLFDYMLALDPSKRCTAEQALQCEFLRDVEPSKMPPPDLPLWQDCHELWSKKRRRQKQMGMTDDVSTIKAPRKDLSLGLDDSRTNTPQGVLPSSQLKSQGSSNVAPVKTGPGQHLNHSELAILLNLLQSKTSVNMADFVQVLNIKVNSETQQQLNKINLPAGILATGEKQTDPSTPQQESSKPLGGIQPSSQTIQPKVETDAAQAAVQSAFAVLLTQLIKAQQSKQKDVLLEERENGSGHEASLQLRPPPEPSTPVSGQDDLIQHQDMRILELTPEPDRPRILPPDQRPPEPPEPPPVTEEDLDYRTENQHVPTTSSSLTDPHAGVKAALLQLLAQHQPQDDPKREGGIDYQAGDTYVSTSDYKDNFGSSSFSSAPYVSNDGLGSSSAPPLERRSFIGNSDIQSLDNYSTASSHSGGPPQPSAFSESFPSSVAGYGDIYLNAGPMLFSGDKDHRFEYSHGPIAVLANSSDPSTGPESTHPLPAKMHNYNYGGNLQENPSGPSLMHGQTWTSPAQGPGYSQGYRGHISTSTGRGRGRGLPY
Chain of Platelet-derived growth factor receptor beta (Homo sapiens) (P09619 whole entry): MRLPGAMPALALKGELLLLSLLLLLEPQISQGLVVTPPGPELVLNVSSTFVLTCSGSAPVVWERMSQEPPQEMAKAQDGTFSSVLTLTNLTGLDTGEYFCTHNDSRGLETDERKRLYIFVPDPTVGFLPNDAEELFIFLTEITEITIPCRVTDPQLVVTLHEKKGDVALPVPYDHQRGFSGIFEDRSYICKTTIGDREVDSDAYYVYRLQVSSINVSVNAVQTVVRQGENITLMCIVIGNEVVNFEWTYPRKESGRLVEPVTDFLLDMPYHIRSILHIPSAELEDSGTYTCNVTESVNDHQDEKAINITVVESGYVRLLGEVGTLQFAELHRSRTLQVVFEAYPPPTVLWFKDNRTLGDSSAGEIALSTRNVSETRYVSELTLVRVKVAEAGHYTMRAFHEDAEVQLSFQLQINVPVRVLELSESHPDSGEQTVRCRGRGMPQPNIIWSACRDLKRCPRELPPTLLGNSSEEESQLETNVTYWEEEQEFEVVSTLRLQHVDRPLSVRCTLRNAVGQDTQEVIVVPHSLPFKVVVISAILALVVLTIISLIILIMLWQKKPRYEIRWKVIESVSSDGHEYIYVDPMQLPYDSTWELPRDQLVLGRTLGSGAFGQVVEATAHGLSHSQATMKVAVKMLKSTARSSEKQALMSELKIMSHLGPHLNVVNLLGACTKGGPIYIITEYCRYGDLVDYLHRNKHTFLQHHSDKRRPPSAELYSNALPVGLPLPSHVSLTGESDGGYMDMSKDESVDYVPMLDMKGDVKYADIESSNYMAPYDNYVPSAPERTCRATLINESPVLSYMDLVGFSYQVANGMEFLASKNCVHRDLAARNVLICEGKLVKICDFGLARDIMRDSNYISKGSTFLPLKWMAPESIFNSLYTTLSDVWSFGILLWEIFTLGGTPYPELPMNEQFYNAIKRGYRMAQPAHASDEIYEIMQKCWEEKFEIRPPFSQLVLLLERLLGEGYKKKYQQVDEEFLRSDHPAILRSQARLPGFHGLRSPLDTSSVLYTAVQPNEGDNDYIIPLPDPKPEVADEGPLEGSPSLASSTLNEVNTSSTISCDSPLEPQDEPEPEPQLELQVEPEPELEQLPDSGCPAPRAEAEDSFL
Chain of Tyrosine-protein kinase Fes/Fps (Homo sapiens) (P07332 whole entry): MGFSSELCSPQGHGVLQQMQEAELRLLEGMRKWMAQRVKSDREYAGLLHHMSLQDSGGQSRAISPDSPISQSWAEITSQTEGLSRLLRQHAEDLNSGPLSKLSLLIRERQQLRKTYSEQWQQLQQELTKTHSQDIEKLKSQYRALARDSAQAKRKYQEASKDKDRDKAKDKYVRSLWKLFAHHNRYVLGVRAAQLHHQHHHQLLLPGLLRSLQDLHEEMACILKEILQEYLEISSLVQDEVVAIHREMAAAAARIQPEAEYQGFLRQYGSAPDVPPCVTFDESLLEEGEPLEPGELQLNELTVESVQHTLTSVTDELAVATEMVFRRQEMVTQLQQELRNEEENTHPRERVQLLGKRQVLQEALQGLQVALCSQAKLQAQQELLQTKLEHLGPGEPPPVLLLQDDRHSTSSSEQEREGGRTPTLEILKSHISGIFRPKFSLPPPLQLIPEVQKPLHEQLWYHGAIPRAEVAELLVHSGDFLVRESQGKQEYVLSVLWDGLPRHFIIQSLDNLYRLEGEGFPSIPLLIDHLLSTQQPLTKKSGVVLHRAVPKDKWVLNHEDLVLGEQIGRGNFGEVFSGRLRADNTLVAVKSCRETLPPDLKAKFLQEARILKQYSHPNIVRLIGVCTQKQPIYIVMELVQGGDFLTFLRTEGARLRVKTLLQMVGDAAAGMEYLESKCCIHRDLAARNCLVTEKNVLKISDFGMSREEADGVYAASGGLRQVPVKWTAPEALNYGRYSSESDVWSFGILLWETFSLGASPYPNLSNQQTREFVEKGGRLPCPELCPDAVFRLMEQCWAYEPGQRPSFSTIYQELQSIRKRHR

With `O=C(N[C@@H](C1CC1)C(F)(F)F)c1cc(-c2cnn3cc(-c4ccc(F)cc4)cnc23)cs1`, the inhibition in assay [1] was 5%.

Regarding `CNC(=O)c1ccccc1Oc1nc(Nc2cc(OC)c(OC)c(OC)c2)ncc1Br`, the fold change (FC) was determined as 0.08 in assay [2] and 0.43 in assay [5]. Also, the inhibition in assay [3] amounted to 0%; in assay [4], 28%.

For `CC(C)[C@H](NC(=O)c1cc(-c2cnn3cc(-c4ccc(OCCN5CCCCC5)cc4)cnc23)cs1)C(F)(F)F`, the fold change (FC) amounted to 0 in assay [6], 0 in assay [7] and 0.28 in assay [8].
